From ChEMBL document CHEMBL3351532, “In vitro antiplasmodial and cytotoxic activities of asymmetrical pyridinium derivatives” (Eur J Med Chem, 2014)

Assays:
[1] = tested on: Plasmodium falciparum; experiment: Antiplasmodial activity against Plasmodium falciparum 3D7 infected in human erythrocytes assessed as parasite growth inhibition after 72 hrs by SYBR Green I dye based fluorescence assay; type: functional, organism-based; conditions: 3D7, 72 h
Method in brief: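 P. falciparum 3D7, sorbitol-synchronized, in O+ human erythrocytes at 5% hematocrit and 0.5% parasitemia. Medium: RPMI 1640 with 2% human serum, 0.5% Albumax II and 0.2% NaHCO3, at 37 °C in 5% CO2. Triplicate serial dilutions, 0.001% final DMSO, 80 nM chloroquine as positive control, 72 h. SYBR Green I lysis for 1 h in the dark (ex 485/em 530 nm). IC50 by nonlinear regression of counts against log concentration.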

[2] = Selectivity index, ratio of CC50 for rat L6 cells to IC50 for Plasmodium falciparum 3D7; type: functional
[3] = Cytotoxicity against rat L6 cells after 72 hrs by alamar blue assay; type: cell-based
Method in brief: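 Rat L6 skeletal myoblasts plated at 50,000 cells/well in RPMI 1640 with L-glutamine and 10% FBS, left to adhere 3 h, then exposed to serial dilutions for 72 h. Alamar Blue added for 2 h at 37 °C, fluorescence read at ex 536/em 588 nm. TC50 taken as the concentration halving fluorescence relative to inhibitor-free wells.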

Work on `CN(C)c1cc[n+](Cc2ccc(-c3ccc(Cn4cnc5c(SCc6ccccc6)ncnc54)cc3)cc2)cc1` yielded an IC50 [1] of 3220 nM.

Molecule `c1ccc(CSc2ncnc3c2ncn3Cc2ccc(C[n+]3ccc(N4CCCC4)cc3)cc2)cc1` has an IC50 [1] of 411 nM.

`CN(C)c1cc[n+](Cc2ccc(Cn3cnc4c(N)ncnc43)cc2)cc1` showed an IC50 [1] of 14300 nM.

With `Nc1ncnc2c1ncn2Cc1ccc(CCCCc2ccc(C[n+]3ccc(N4CCCC4)cc3)cc2)cc1` the IC50 [1] was 460 nM.

Work on `CN(C)c1cc[n+](Cc2ccc(CCCCc3ccc(Cn4cnc5c(SCc6ccccc6)ncnc54)cc3)cc2)cc1` yielded an IC50 [1] of 500 nM.

For `CN(C)c1cc[n+](Cc2ccc(C[n+]3ccc(N4CCCC4)cc3)cc2)cc1`, the IC50 [1] was 94 nM.

For `CN(C)c1cc[n+](Cc2ccc(CCc3ccc(C[n+]4ccc(N5CCCC5)cc4)cc3)cc2)cc1.[Br-].[Br-]`, the “Ratio CC50/IC50” value [2] was 58.6, the CC50 at 72 h [3] was 0.123 µg/mL and the IC50 [1] was 3 nM.

In the case of `CN(C)c1cc[n+](Cc2ccc(CCc3ccc(C[n+]4ccc(N(C)c5ccc(Cl)cc5)cc4)cc3)cc2)cc1.[Br-].[Br-]`, the “Ratio CC50/IC50” value [2] is reported as 28.6, the CC50 at 72 h [3] is reported as 0.1 µg/mL and the IC50 [1] is reported as 5 nM.

`CN(C)c1cc[n+](Cc2ccc(Cn3cnc(N)c4ncnc3-4)cc2)cc1` showed an IC50 [1] of over 22700 nM.

With `CN(c1ccc(Cl)cc1)c1cc[n+](Cc2ccc(CCc3ccc(C[n+]4ccc(N5CCCC5)cc4)cc3)cc2)cc1` the IC50 [1] was 31 nM.

With `CN(c1ccc(Cl)cc1)c1cc[n+](Cc2ccc(C[n+]3ccc(N4CCCC4)cc3)cc2)cc1` the IC50 [1] was 92 nM.

Work on `CN(C)c1cc[n+](Cc2ccc(Cn3cnc4c(SCc5ccccc5)ncnc43)cc2)cc1` yielded an IC50 [1] of 122 nM.

With `CN(C)c1cc[n+](Cc2ccc(-c3ccc(C[n+]4ccc(N(C)c5ccc(Cl)cc5)cc4)cc3)cc2)cc1.[Br-].[Br-]` the “Ratio CC50/IC50” value [2] was 24.4, the CC50 at 72 h [3] was 0.122 µg/mL and the IC50 [1] was 7 nM.

`Nc1ncnc2c1ncn2Cc1ccc(CCc2ccc(C[n+]3ccc(N4CCCC4)cc3)cc2)cc1` showed an IC50 [1] of 93 nM.

In the case of `CN(C)c1cc[n+](Cc2ccc(-c3ccc(C[n+]4ccc(N5CCCC5)cc4)cc3)cc2)cc1.[Br-].[Br-]`, the “Ratio CC50/IC50” value [2] is reported as 3187.5, the CC50 at 72 h [3] is reported as 5.1 µg/mL and the IC50 [1] is reported as 3 nM.

`c1ccc(CSc2ncnc3c2ncn3Cc2ccc(-c3ccc(C[n+]4ccc(N5CCCC5)cc4)cc3)cc2)cc1` showed an IC50 [1] of 119 nM.

Molecule `CN(C)c1cc[n+](Cc2ccc(CCc3ccc(Cn4cnc5c(N)ncnc54)cc3)cc2)cc1` has an IC50 [1] of 191 nM.

With `Nc1ncnc2c1ncn2Cc1ccc(C[n+]2ccc(N3CCCC3)cc2)cc1` the IC50 [1] was 6430 nM.

`Nc1ncnc2c1ncn2Cc1ccc(-c2ccc(C[n+]3ccc(N4CCCC4)cc3)cc2)cc1` gave an IC50 [1] of 191 nM.

For `Nc1ncn(Cc2ccc(CCc3ccc(C[n+]4ccc(N5CCCC5)cc4)cc3)cc2)c2ncnc1-2`, the IC50 [1] was 210 nM.

`c1ccc(CSc2ncnc3c2ncn3Cc2ccc(CCCCc3ccc(C[n+]4ccc(N5CCCC5)cc4)cc3)cc2)cc1` showed an IC50 [1] of 54 nM.

Work on `CN(C)c1cc[n+](Cc2ccc(CCCCc3ccc(C[n+]4ccc(N(C)c5ccc(Cl)cc5)cc4)cc3)cc2)cc1` yielded an IC50 [1] of 45 nM.

In the case of `CN(C)c1cc[n+](Cc2ccc(CCCCc3ccc(Cn4cnc5c(N)ncnc54)cc3)cc2)cc1`, the IC50 [1] is reported as 162 nM.

In the case of `CN(C)c1cc[n+](Cc2ccc(-c3ccc(Cn4cnc5c(N)ncnc54)cc3)cc2)cc1`, the IC50 [1] is reported as 4840 nM.

`CN(C)c1cc[n+](Cc2ccc(-c3ccc(Cn4cnc(N)c5ncnc4-5)cc3)cc2)cc1` gave an IC50 [1] of 949 nM.

With `CN(C)c1cc[n+](Cc2ccc(CCCCc3ccc(C[n+]4ccc(N5CCCC5)cc4)cc3)cc2)cc1.[Br-].[Br-]` the “Ratio CC50/IC50” value [2] was 8.6, the CC50 at 72 h [3] was 0.012 µg/mL and the IC50 [1] was 2 nM.

`CN(C)c1cc[n+](Cc2ccc(CCc3ccc(Cn4cnc5c(SCc6ccccc6)ncnc54)cc3)cc2)cc1` showed an IC50 [1] of 92 nM.

Molecule `Nc1ncn(Cc2ccc(CCCCc3ccc(C[n+]4ccc(N5CCCC5)cc4)cc3)cc2)c2ncnc1-2` has an IC50 [1] of 84 nM.

Molecule `CN(c1ccc(Cl)cc1)c1cc[n+](Cc2ccc(CCCCc3ccc(C[n+]4ccc(N5CCCC5)cc4)cc3)cc2)cc1` has an IC50 [1] of 37 nM.

Molecule `CN(C)c1cc[n+](Cc2ccc(CCCCc3ccc(Cn4cnc(N)c5ncnc4-5)cc3)cc2)cc1` has an IC50 [1] of 930 nM.

`CN(c1ccc(Cl)cc1)c1cc[n+](Cc2ccc(-c3ccc(C[n+]4ccc(N5CCCC5)cc4)cc3)cc2)cc1` gave an IC50 [1] of 38 nM.

`CN(C)c1cc[n+](Cc2ccc(C[n+]3ccc(N(C)c4ccc(Cl)cc4)cc3)cc2)cc1` showed an IC50 [1] of 66 nM.

With `c1ccc(CSc2ncnc3c2ncn3Cc2ccc(CCc3ccc(C[n+]4ccc(N5CCCC5)cc4)cc3)cc2)cc1` the IC50 [1] was 149 nM.
